In ChEMBL document CHEMBL1275560, “Serial daptomycin selection generates daptomycin-nonsusceptible Staphylococcus aureus strains with a heterogeneous vancomycin-intermediate phenotype” (2008) one finds MIC and Activity data, which are given here for 6 compounds.

By MIC is commonly meant the lowest concentration that inhibits growth of the organism.

Values after ≈ are worked out from the molar mass of the structure shown. Active and inactive are the calls of the source. The rule behind the calls is not given here.

The test system of experiment [1] is Staphylococcus aureus. The experiment can be described thus: Antimicrobial activity against methicillin-resistant Staphylococcus aureus N315DeltaIP by Etest method. The experiment is classed as functional. A digest of the protocol: (§1)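 Etest MICs on Mueller-Hinton agar, run per manufacturer. Fosfomycin plates carried 25 µg/ml glucose-6-phosphate. Daptomycin Etest was also done with 200 µM GdCl3 in agar. Daptomycin MICs were read at 24 h and again at 48 h to capture slowly growing resistant subpopulations.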

For experiment [2], the system named is Staphylococcus aureus. In words: Antimicrobial activity against Staphylococcus aureus 10*3d1 by Etest method. The experiment is classed as functional. A digest of the protocol: (§2)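 MICs read by Etest on Mueller-Hinton agar, following the manufacturer's method. Agents tested were daptomycin, vancomycin, teicoplanin, linezolid, oxacillin, imipenem, bacitracin, fosfomycin and colistin. For fosfomycin the agar carried 25 µg/ml D-glucose-6-phosphate. The daptomycin Etest was also run with 200 µM gadolinium(III) chloride in the agar. Daptomycin MICs were read at both 24 h and 48 h.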

Experiment [3] concerns Staphylococcus aureus. The experiment can be described thus: Antimicrobial activity against Staphylococcus aureus 10*3d1-10 by Etest method. The experiment is classed as functional. A digest of the protocol: as §2
The subject of experiment [4] is Staphylococcus aureus. The experiment can be described thus: Antimicrobial activity against methicillin-resistant Staphylococcus aureus N315DeltaIP by Etest method in presence of 200 uM GdCl3.
In experiment [5] the test system is Staphylococcus aureus. In words: Antimicrobial activity against methicillin-resistant Staphylococcus aureus 10*3d1 by Etest method in presence of 200 uM GdCl3. In kind it is functional. A digest of the protocol: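 Etest on Mueller-Hinton agar containing gadolinium(III) chloride at 200 µM, used as a mechanosensitive channel (MscL) blocker; MICs read at 24 h and also at 48 h so a slowly growing resistant subpopulation is not missed. The strain is a two-step daptomycin-selected derivative of MRSA N315ΔIP, stocked at –80°C in 40% glycerol.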

The test system of experiment [6] is Staphylococcus aureus. In words: Antimicrobial activity against methicillin-resistant Staphylococcus aureus N315DeltaIP assessed as decreased membrane potential. In kind it is functional, organism-based. A digest of the protocol: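 Flow cytometry with DiOC2(3). Cells were grown to exponential phase (OD600 0.3) in MHB with 50 µg/ml calcium, then diluted 1:100 in kit buffer. GdCl3 was 200 µM final; CCCP-treated and heat-killed cells served as controls. TO-PRO-3 (500 nM) flagged damaged membranes. Dye at 30 µM, 4 min, room temperature. 10,000 cells per run, 488-nm excitation; red/green ratio of population mean fluorescence.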

In experiment [7] the test system is Staphylococcus aureus. The experiment can be described thus: Antimicrobial activity against methicillin-resistant Staphylococcus aureus N315DeltaIP heteroresistant subpopulations by Etest method. In kind it is functional. A digest of the protocol:
as §1

For COLISTIN, the MIC against Staphylococcus aureus [1] was 256 µg/mL; in the experiment on Staphylococcus aureus [2] it was 192 µg/mL; in the experiment with Staphylococcus aureus [3], 192 µg/mL.

Turning to `CCCCCCCCCC(=O)N[C@@H](Cc1c[nH]c2ccccc12)C(=O)N[C@H](CC(N)=O)C(=O)N[C@@H](CC(=O)O)C(=O)N[C@@H]1C(=O)NCC(=O)N[C@@H](CCCN)C(=O)N[C@@H](CC(=O)O)C(=O)N[C@H](C)C(=O)N[C@@H](CC(=O)O)C(=O)NCC(=O)N[C@H](CO)C(=O)N[C@@H]([C@H](C)CC(=O)O)C(=O)N[C@@H](CC(=O)c2ccccc2N)C(=O)O[C@@H]1C`, the MIC came to 0.5 µg/mL (≈ 0.309 µM) with Staphylococcus aureus [1]; 0.5 µg/mL with Staphylococcus aureus [4]; 3 µg/mL (≈ 1.85 µM) against Staphylococcus aureus [2]; 3 µg/mL with Staphylococcus aureus [5]; 1 µg/mL (≈ 0.617 µM) with Staphylococcus aureus [3]. Further, the result with Staphylococcus aureus [6] was Active.

Take `CN[C@H](CC(C)C)C(=O)N[C@H]1C(=O)N[C@@H](CC(N)=O)C(=O)N[C@H]2C(=O)N[C@H]3C(=O)N[C@H](C(=O)N[C@H](C(=O)O)c4cc(O)cc(O)c4-c4cc3ccc4O)[C@H](O)c3ccc(c(Cl)c3)Oc3cc2cc(c3O[C@@H]2O[C@H](CO)[C@@H](O)[C@H](O)[C@H]2O[C@H]2C[C@](C)(N)[C@H](O)[C@H](C)O2)Oc2ccc(cc2Cl)[C@H]1O` [VANCOMYCIN]: the minimum inhibitory concentration (MIC) was determined as 0.75 µg/mL (≈ 0.518 µM) against Staphylococcus aureus [1] and 3 µg/mL (≈ 2.07 µM) in the experiment on Staphylococcus aureus [2].

As to `C[C@@H]1O[C@@H]1P(=O)(O)O` [FOSFOMYCIN], the MIC in the experiment on Staphylococcus aureus [1] is 12 µg/mL (≈ 86.9 µM); in the experiment on Staphylococcus aureus [2] it was 0.5 µg/mL (≈ 3.62 µM); in the experiment on Staphylococcus aureus [3], 2 µg/mL (≈ 14.5 µM).

Regarding `C[C@@H](O)[C@H]1C(=O)N2C(C(=O)O)=C(SCCNC=N)C[C@H]12` [IMIPENEM ANHYDROUS], the MIC was 2 µg/mL (≈ 6.68 µM) in the experiment with Staphylococcus aureus [1], over 32 µg/mL against Staphylococcus aureus [2], over 32 µg/mL with Staphylococcus aureus [3] and 3 µg/mL (≈ 10 µM) with Staphylococcus aureus [7].

As for `Cc1onc(-c2ccccc2)c1C(=O)N[C@@H]1C(=O)N2[C@@H]1SC(C)(C)[C@@H]2C(=O)O` [OXACILLIN], the minimal inhibitory concentration (MIC) in the experiment on Staphylococcus aureus [1] is 24 µg/mL (≈ 59.8 µM); against Staphylococcus aureus [2] it was over 256 µg/mL; with Staphylococcus aureus [3], over 256 µg/mL; against Staphylococcus aureus [7] it was 192 µg/mL (≈ 478 µM).
